# Test results as given in ChEMBL document CHEMBL4304816, “A Novel Biphenyl-based Chemotype of Retinoid X Receptor Ligands Enables Subtype and Heterodimer Preferences” (ACS Med Chem Lett, 2019).
# The source made the active and inactive calls. The rule behind the calls is not given here.
# Legend:
# Type in all cases: cell-based
# Homo sapiens = species on record: Homo sapiens; assay: Agonist activity at full-length human PPARgamma/RXR expressed in HEK293T cells at 10 uM after 14 to 16 hrs in presence of 1 uM rosiglitazone by dual-glo luciferase reporter gene assay relative to rosiglitazone
# In short: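 RXR:PPARγ heterodimer reporter assay run with reference PPARγ agonist rosiglitazone (1 μM) co-applied. Read-out is mean relative synergistic activation, from three independent experiments each run in duplicate.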
# [1] = molecular target: T1, Retinoic acid receptor alpha (Homo sapiens) (UniProt P10276); assay: Agonist activity at Gal4-LBD fused RARalpha (unknown origin) expressed in HEK293T cells at 20 uM after 14 to 16 hrs by dual-Glo luciferase assay
# T1 sequence (whole entry): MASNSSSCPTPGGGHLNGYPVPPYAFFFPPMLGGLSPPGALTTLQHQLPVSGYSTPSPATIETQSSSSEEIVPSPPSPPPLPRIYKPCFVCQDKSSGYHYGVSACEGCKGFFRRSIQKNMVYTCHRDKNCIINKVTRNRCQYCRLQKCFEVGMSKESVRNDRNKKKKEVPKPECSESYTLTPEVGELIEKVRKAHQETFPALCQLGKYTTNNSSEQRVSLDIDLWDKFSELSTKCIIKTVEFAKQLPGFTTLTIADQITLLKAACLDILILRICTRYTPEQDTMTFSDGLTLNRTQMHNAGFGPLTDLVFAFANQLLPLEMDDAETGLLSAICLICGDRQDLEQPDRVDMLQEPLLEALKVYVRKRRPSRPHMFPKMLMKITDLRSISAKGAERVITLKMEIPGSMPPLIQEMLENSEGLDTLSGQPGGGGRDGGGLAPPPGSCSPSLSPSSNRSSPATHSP
# In short: (§1)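 Gal4-hybrid reporter gene selectivity panel of related nuclear receptors (PPARα/β/γ, RARα/β/γ) in HEK293T cells. Activity is read as mean fold activation versus 0.1% DMSO vehicle, n ≥ 2.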
# [2] = molecular target: T2, Retinoic acid receptor gamma (Homo sapiens) (UniProt P13631); assay: Agonist activity at Gal4-LBD fused RARgamma (unknown origin) expressed in HEK293T cells after at 20 uM 14 to 16 hrs by dual-Glo luciferase assay; in short: as §1
# T2 sequence (whole entry): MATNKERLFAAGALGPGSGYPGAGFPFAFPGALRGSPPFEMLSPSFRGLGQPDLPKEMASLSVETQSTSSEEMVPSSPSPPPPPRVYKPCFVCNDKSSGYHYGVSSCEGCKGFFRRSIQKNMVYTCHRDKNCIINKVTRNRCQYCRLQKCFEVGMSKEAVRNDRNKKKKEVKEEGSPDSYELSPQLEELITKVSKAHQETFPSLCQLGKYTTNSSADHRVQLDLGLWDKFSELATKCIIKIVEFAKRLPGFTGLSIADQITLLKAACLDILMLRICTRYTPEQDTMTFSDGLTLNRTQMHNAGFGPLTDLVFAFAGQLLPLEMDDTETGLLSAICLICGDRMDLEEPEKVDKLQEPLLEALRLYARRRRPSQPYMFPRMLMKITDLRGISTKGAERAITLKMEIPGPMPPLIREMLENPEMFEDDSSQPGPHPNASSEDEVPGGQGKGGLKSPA
# [3] = molecular target: T3, Peroxisome proliferator-activated receptor alpha (Homo sapiens) (UniProt Q07869); assay: Agonist activity at Gal4-LBD fused PPARalpha (unknown origin) expressed in HEK293T cells at 20 uM after 14 to 16 hrs by dual-Glo luciferase assay; in short: as §1
# T3 sequence (whole entry): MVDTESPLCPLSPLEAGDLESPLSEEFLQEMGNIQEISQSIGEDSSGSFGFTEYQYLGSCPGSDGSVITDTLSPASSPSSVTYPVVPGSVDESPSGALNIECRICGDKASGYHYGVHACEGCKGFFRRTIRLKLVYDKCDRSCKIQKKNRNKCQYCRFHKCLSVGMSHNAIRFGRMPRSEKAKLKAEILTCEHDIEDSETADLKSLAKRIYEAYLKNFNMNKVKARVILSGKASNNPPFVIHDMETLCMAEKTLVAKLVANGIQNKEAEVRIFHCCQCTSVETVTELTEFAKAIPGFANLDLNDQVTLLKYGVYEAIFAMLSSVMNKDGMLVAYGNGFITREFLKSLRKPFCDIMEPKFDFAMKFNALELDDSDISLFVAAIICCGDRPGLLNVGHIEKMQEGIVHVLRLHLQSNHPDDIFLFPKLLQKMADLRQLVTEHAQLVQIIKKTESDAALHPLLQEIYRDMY
# [4] = molecular target: T4, Peroxisome proliferator-activated receptor delta (Homo sapiens) (UniProt Q03181); assay: Agonist activity at Gal4-LBD fused PPARbeta (unknown origin) expressed in HEK293T cells at 20 uM after 14 to 16 hrs by dual-Glo luciferase assay; in short: as §1
# T4 sequence (whole entry): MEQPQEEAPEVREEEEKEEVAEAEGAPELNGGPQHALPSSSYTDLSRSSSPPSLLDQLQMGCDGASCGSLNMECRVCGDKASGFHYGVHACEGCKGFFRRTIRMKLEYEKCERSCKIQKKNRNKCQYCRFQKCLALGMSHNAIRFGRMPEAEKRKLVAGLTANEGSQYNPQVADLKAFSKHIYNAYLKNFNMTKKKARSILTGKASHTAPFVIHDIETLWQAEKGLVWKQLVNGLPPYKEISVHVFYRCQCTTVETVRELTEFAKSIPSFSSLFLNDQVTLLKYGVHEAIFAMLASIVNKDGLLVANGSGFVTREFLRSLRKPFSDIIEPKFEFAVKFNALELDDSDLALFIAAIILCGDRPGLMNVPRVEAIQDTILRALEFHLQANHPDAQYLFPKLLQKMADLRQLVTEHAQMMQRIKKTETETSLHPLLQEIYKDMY
# [5] = molecular target: T5, Peroxisome proliferator-activated receptor gamma (Homo sapiens) (UniProt P37231); assay: Agonist activity at Gal4-LBD fused PPARgamma (unknown origin) expressed in HEK293T cells at 20 uM after 14 to 16 hrs by dual-Glo luciferase assay; in short: as §1
# T5 sequence (whole entry): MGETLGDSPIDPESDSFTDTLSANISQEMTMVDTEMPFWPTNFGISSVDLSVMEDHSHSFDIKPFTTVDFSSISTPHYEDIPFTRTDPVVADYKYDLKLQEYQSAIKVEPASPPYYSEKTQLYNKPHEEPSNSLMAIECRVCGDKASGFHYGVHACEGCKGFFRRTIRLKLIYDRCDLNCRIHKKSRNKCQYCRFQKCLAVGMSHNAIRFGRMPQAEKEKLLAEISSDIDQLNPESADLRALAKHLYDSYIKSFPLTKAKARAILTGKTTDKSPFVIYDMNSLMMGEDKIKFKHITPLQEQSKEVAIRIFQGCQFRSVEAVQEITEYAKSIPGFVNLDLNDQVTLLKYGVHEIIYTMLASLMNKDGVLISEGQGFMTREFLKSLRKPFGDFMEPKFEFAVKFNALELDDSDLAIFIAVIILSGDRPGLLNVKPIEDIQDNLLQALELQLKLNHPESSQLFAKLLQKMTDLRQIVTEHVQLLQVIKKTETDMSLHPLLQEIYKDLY
smiles,measurement,setting,value
Cc1cc(-c2cc(C(F)(F)F)cc(C(F)(F)F)c2)ccc1CC(=O)O,Activity,Homo sapiens,84%
Cc1cc(-c2ccc(C(=O)O)cc2)cc(C(C)(C)C)c1,Activity,[1],Active
same,Activity,[2],Active
same,Activity,[3],Active
same,Activity,[4],Active
same,Activity,[5],Active
